# Screens deposited in PubChem by The Scripps Research Institute Molecular Screening Center.
# Compounds with a hit are over-represented: about 3.2% of the library has one in this group of screens.
# TRPN1 ag: zebrafish TRPN1 channel agonists, primary screen, cell-based, HEK293, calcium fluorescence | transient receptor potential cation channel N1 (TRPN1/NompC), Danio rerio | HEK293 zebrafish TRPN1-YFP, Fluo-8 calcium fluorescence; 100% = response to 87 µM carbachol | activation, % at 3 µM | 0.18% of 220,000 active;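 active means activation above its plate's cutoff, the mean activation of test wells on that plate plus 3 SD, cut at about 19% in these data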
#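 Material: zebrafish TRPN1-YFP in HEK293 cells. Doses: one dose of 3 µM, 0.3% DMSO. Incubation: dye 1 h 37 °C plus 30 min RT. Measured by: intracellular calcium fluorescence with Fluo-8.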
# OX1R antag-1: OX1R (HCRTR1) antagonists, primary screen, fluorescence, CHO/OX1R cells, Fluo-8 calcium, orexin A; AID 434989, 2010; 0.43% of 330,000 active; Orexin/Hypocretin receptor type 1 (Homo sapiens), O43613; inhibition, % at 5 µM; Fluo-8 calcium fluorescence;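 active means inhibition above its plate's threshold, mean inhibition of all tested compounds on the plate plus 3 SD, cut at about 37% in these data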
# Target sequence (O43613 whole entry, looked up): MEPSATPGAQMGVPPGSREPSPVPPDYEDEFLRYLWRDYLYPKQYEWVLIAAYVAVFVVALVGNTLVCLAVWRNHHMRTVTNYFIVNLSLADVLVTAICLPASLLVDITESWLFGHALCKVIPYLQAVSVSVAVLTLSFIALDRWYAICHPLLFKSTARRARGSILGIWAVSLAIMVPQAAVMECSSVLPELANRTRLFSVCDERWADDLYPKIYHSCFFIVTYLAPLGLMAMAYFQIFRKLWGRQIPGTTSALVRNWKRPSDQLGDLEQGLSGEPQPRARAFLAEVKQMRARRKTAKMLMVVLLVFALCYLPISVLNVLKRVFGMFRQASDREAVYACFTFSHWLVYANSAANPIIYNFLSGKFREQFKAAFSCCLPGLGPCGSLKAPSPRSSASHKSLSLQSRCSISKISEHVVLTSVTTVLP
# GPR7 antag: GPR7 receptor antagonists, primary screen, cell-based, fluorescence, single concentration | Neuropeptides B/W receptor type 1 (Homo sapiens), P48145 | GPR7-expressing cells, fluorescence antagonist assay | inhibition, % at 4.4 µM | 1.1% of 290,000 active; in the data active means inhibition above about 16%, passing the limit was not always enough;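 further: cells stimulated with the agonist NPW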
# CHO parental Ca: ATP-evoked calcium signal inhibitors, parental CHO, primary screen, counter-screen for OX1R antagonist project, cell-based, fluorescence, Fluo-8 calcium dye | inhibition, % at 5.6 µM | 0.63% of 330,000 active | parental CHO-K1, ATP-induced calcium, Fluo-8 fluorescence | AID 463079, 2010;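 active means inhibition above that plate's mean sample inhibition plus 3 SD, cut at about 26% in these data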
#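 Assay system – parental CHO cells · Reagent – ATP stimulus · Detection – intracellular calcium via Fluo-8 no-wash fluorescent dye · Evaluation – percent inhibition of ATP-evoked calcium rise, normalized to controls · Controls – ATP wells versus no-ATP DMSO wells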
# TRPML3 ag: human TRPML3 channel agonists, primary screen, cell-based, HEK293 TRPML3-YFP, Fluo-8 calcium fluorescence, 3 µM; Mucolipin-3 (Homo sapiens), Q8TDD5; 100% = the carbachol control signal; activation, % at 3 µM; 0.29% of 220,000 active;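 active means activation above its plate's cutoff, the mean activation of the plate's test wells plus 3 SD, cut at about 12% in these data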
#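 Material: TRPML3-YFP stable HEK293 cells | Dosing: One concentration, 3 µM nominal, 0.3% DMSO | Timing: 125 s total fluorescence read per well | Technique: Fluo-8 calcium dye fluorescence, ex 470-495, em 515-575 nm | Measure: Percent activation from peak-to-basal fluorescence ratio, scaled between DMSO and carbachol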
# OX1R antag-2: antagonists of human orexin 1 receptor (OX1R); 1.8% of 330,000 active; inhibition, % at 6.6 µM; Orexin/Hypocretin receptor type 1 (Homo sapiens), O43613; OX1R-expressing cells, FRET antagonist read-out; in the data active means inhibition mostly above about 38%, no sharp cut-off; inactive means mostly below about 40%
# Hits are given with their value; . = inactive; / = no result given.
SMILES,TRPN1 ag,OX1R antag-1,GPR7 antag,CHO parental Ca,TRPML3 ag,OX1R antag-2
CC(C)C(c1nnnn1Cc1ccc(F)cc1)N1CCN(c2ccc(O)cc2)CC1 (centres undefined),.,.,.,.,.,.
CN1CCN(Cc2coc3c(Cl)cc(Cl)cc3c2=O)CC1,/,.,.,.,/,.
CC(C)CN(C(=O)Cn1nnc(-c2ccc(F)cc2)n1)C1CCS(=O)(=O)C1 (centres undefined),/,.,/,.,/,.
O=C1C(Cl)=C(Nc2ccc(O)cc2)C(=O)c2ccccc21,.,43.9,38.3,44.9,.,156.2
COc1ccccc1CC(=O)Nc1cccc(C(=O)Nc2nccs2)c1,.,.,.,.,.,49
Cn1cc(SCC(=O)NCc2ccc3c(c2)OCO3)c2ccccc21,.,.,.,.,.,41
Cn1c(C(=O)N2CCCC(Nc3ccc(F)cc3)C2)cc2ccccc21 (centres undefined),/,.,.,.,/,.
CCCCc1nc(NCCO)c(C#N)c2c1CCCC2,.,.,.,50,.,.
CC(=O)/C(=N/Nc1cccc(Cl)c1)Sc1nnc(C(O)c2ccccc2)n1-c1ccccc1 (centres undefined),.,.,26.5,.,.,.
CCCCOc1ccc(S(=O)(=O)Nc2cccnc2)cc1,.,.,.,39,.,.
O=C(Cc1ccc(Cl)cc1)Nc1cccc(S(=O)(=O)Nc2ccccc2F)c1,.,.,.,.,.,.
COc1ccc2nc(NC(C)=O)sc2c1,.,.,.,.,.,.
COc1ccc(-c2n(CC(=O)OC3CC(C)CCC3C(C)C)c3ccccc3[n+]2C)cc1 (centres undefined),.,/,93,/,.,/
CCOC(=O)COn1c(=O)c(-c2ccccc2)[n+]([O-])c2ccccc21,/,.,.,.,/,.
O=C1N/C(=N\S(=O)(=O)c2ccccc2)S/C1=C\c1cc([N+](=O)[O-])ccc1O,/,59,.,46,/,.
COc1ccc(OC)c(NC(=O)CN(Cc2ccc(F)cc2)C2CCCCC2)c1,/,.,.,45,/,.
COC(=O)c1ccc(NC(=O)Nc2ccc(F)c(Cl)c2)cc1,.,.,.,41,.,59
COc1cc2[nH]c(=O)n(C3CCCCC3)c(=O)c2cc1OC,.,.,.,.,.,.
CCOC(=O)C1=C(Cn2cnc3ccccc32)NC(=O)NC1c1cc(C)ccc1C (centres undefined),.,79,.,95,.,.
CC(C)NC(=S)NC(c1ccccc1)(c1ccccc1)c1ccccc1,/,.,.,.,/,.
COc1ccc([N+](=O)[O-])cc1NC(=O)c1ccc(-n2nc(C)cc2C)cc1,.,.,.,.,.,.
Cc1sc(N)nc1-c1c(C)n(C)c2ccccc12,/,/,.,/,/,/
CCOc1ccc(C(=O)C[n+]2cccc3cc(C)ccc32)cc1,/,.,.,.,/,47
Cc1cccn2c(=O)c3cc(C(=O)NCC4CCCO4)c(=N)n(CCc4ccccc4)c3nc12 (centres undefined),/,.,.,.,/,50.9
COc1ccc(NC(=S)NC(NC(=O)c2cccc(Cl)c2)C(Cl)(Cl)Cl)c([N+](=O)[O-])c1 (centres undefined),.,.,.,26.3,.,.
SMILES,TRPN1 ag,OX1R antag-1,GPR7 antag,CHO parental Ca,TRPML3 ag,OX1R antag-2
Cc1cc(C(=O)N/N=C/c2ccc([N+](=O)[O-])s2)n[nH]1,.,.,.,.,.,53
Cc1ccc2c(c1)c1c3n2CC(=C2C(=O)OC(C)(C)OC2=O)NC3CCC1 (centres undefined),.,.,.,.,.,42.7
COC(=O)/N=C(/Cc1ccc(OC)cc1)c1ccc(OC)cc1,/,.,.,.,/,.
CCN(CC)c1ccc(NC(=O)c2cc3c(OC)cccc3[nH]2)cc1,/,.,.,.,/,40
Cc1cccc(NC(=O)CCS(=O)(=O)c2cccc3nonc23)c1C,/,.,.,.,/,.
CCOP(=O)(OCC)C(NC(=O)c1cc([N+](=O)[O-])cc([N+](=O)[O-])c1)C(F)(F)F (centres undefined),.,.,.,.,.,67.5
Cc1cc(NC(=O)c2nn(C)c(C)c2Br)no1,/,.,.,.,/,.
CC(=O)c1cccc(NC(=O)CSc2ccc(-c3sc(C)nc3C)nn2)c1,/,.,.,.,/,.
Cc1ccnc(NS(=O)(=O)c2ccc(NC(=O)c3ccc([N+](=O)[O-])s3)cc2)n1,.,.,.,.,.,.
Cc1occc1C(=O)Nc1nnc(C(F)(F)F)s1,.,.,.,.,.,.
COc1ccc(S(=O)(=O)N2CCC(NC(=O)c3cccnc3)CC2)cc1,/,.,.,.,/,.
Cc1nn(Cc2ccc(C(=O)N3CCN(C(=O)c4ccco4)CC3)o2)c(C)c1[N+](=O)[O-],/,.,.,.,/,66.2
COC(=O)c1sccc1NC(=S)N1CCC(C(N)=O)CC1,.,.,.,.,.,.
O=C(N/N=C/c1cc(Br)c(Br)o1)c1cc2ccccc2o1,/,.,.,.,/,62
CCOC(=O)C1C(c2ccc3c(c2)OCO3)NC(=O)NC1(O)C(F)(F)F (centres undefined),28,.,.,.,.,.
CC(C)(C)OC(=O)C[C@@H]1C/C=C\C[C@H](CC(=O)N(CCO)Cc2ccccc2)C(=O)NC[C@@H](c2ccccc2)OC1=O,/,.,/,.,/,54
COc1ccc(-c2cc(N)n(S(=O)(=O)Cc3ccccc3)n2)c(OC)c1,.,.,.,.,.,61
O=C1NC(=S)N/C1=C/c1cc2c(cc1[N+](=O)[O-])OCO2,/,.,.,.,/,.
CCOc1ccc2[nH]c(=O)c(CN(CC3COCCO3)C(=O)c3ccc(C)cc3)cc2c1 (centres undefined),.,.,.,.,.,.
CCn1c(SCc2cccc(F)c2)nnc1-c1cccnc1,.,.,18.6,.,.,.
COCc1cc(C)n(CC(=O)Nc2ccc(N3CCOCC3)cc2)c(=O)c1C#N,/,.,/,.,/,.
CCN(Cc1ccccc1)C(=O)COC(=O)c1c(C)nsc1NC,/,.,/,.,/,50
COc1cc(/C=N/NC(=O)Cc2nnc(N)s2)cc(OC)c1OC,.,.,.,.,.,.
COc1ccccc1Nc1nc(NCc2ccco2)c2ccccc2n1,.,.,.,.,.,.
CC1(C)Cc2c(sc(NC(=O)c3ccccc3Cl)c2C(=O)O)CO1,.,.,.,.,.,.
CCc1noc(C)c1C(=O)OCC(=O)Nc1nc(-c2ccc(F)c(F)c2)cs1,/,69,/,36,/,.
